Experimental data as given in ChEMBL document CHEMBL5724801, “EUbOPEN Chemogenomics Library - Multiplex” (2024).
Values joined by “and” are separate entries in the source; they are usually repeats but may differ in a detail not shown here. Equal values may be shown once.

Columns and labels:
Fibroblast = assay: Multiplex assay against human fibroblast; type: toxicity, cell-based
Method in brief: (§1)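 Per cents of healthy-nucleus cells form the tubulin, mitochondrial-mass and membrane-permeability phenotype values. Live cells were stained at seeding with Hoechst33342, BioTracker Green Microtubule Cytoskeleton Dye, MitoTracker Red and Annexin V Alexa Fluor 680. After compound addition they were imaged on a CQ1 microscope at 37°C and 5% CO2, and CellPathfinder machine-learning gating split them into Hoechst high-intensity objects or normal cells, normal cells into healthy, pyknosed or fragmented nuclei, and pyknosed cells into mitotic or apoptotic.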

HEK-293T = assay: Multiplex assay against HEK293T; type: toxicity, cell-based; conditions: human; method in brief: as §1
[1] = 12 h, 1 µM, compound concentration 1 uM
[2] = 12 h, 10 µM, compound concentration 10 uM
[3] = 24 h, 1 µM, compound concentration 1 uM
[4] = 24 h, 10 µM, compound concentration 10 uM
[5] = 48 h, 1 µM, compound concentration 1 uM
[6] = 48 h, 10 µM, compound concentration 10 uM

CCCCCN1C(=O)C2(COc3cc4c(cc32)OCO4)c2ccccc21 (configuration not stated)
Population Apoptotic (%) (Fibroblast; [1]): 17.31% and 20.59%
Population Fragmented Nuclei (%) (Fibroblast; [1]): 11.05% and 2.26%
Population Healthy Nuclei (%) (Fibroblast; [1]): 61.58% and 82.35%
Population Hoechst High Intensity Objects (%) (Fibroblast; [1]): 0%
Population Membrane Permeable-Phenotype (%) (Fibroblast; [1]): 2.56% and 3.85%
Population Mitochondria Different-Phenotype (%) (Fibroblast; [1]): 11.97% and 6.04%
Population Mitotic Cells (%) (Fibroblast; [1]): 82.69% and 79.41%
Population Normal (%) (Fibroblast; [1]): 100%
Population Pyknosed Nuclei (%) (Fibroblast; [1]): 27.37% and 15.38%
Population Tubulin-Different-Phenotype (%) (Fibroblast; [1]): 20.51% and 12.09%
Total Cell Count (Fibroblast; [1]): 190 and 221
Population Fragmented Nuclei (%) (Fibroblast; [2]): 8.24% and 5.79%
Population Healthy Nuclei (%) (Fibroblast; [2]): 54.95% and 72.97%
Population Hoechst High Intensity Objects (%) (Fibroblast; [2]): 0%
Population Membrane Permeable-Phenotype (%) (Fibroblast; [2]): 4% and 3.7%
Population Mitochondria Different-Phenotype (%) (Fibroblast; [2]): 14% and 13.76%
Population Mitotic Cells (%) (Fibroblast; [2]): 97.01% and 85.45%
Population Normal (%) (Fibroblast; [2]): 100%
Population Pyknosed Nuclei (%) (Fibroblast; [2]): 36.81% and 21.24%
Population Tubulin-Different-Phenotype (%) (Fibroblast; [2]): 36% and 35.45%
Total Cell Count (Fibroblast; [2]): 182 and 259
Population Apoptotic (%) (Fibroblast; [3]): 18.18% and 13.04%
Population Fragmented Nuclei (%) (Fibroblast; [3]): 9.76% and 2.67%
Population Healthy Nuclei (%) (Fibroblast; [3]): 74.15% and 87.11%
Population Hoechst High Intensity Objects (%) (Fibroblast; [3]): 0%
Population Membrane Permeable-Phenotype (%) (Fibroblast; [3]): 4.61% and 1.53%
Population Mitochondria Different-Phenotype (%) (Fibroblast; [3]): 7.89% and 4.59%
Population Mitotic Cells (%) (Fibroblast; [3]): 81.82% and 86.96%
Population Normal (%) (Fibroblast; [3]): 100%
Population Pyknosed Nuclei (%) (Fibroblast; [3]): 16.1% and 10.22%
Population Tubulin-Different-Phenotype (%) (Fibroblast; [3]): 16.45% and 15.82%
Total Cell Count (Fibroblast; [3]): 205 and 225
Population Apoptotic (%) (Fibroblast; [4]): 4.65% and 8.82%
Population Fragmented Nuclei (%) (Fibroblast; [4]): 8.78% and 2.37%
Population Healthy Nuclei (%) (Fibroblast; [4]): 70.24% and 84.19%
Population Hoechst High Intensity Objects (%) (Fibroblast; [4]): 0%
Population Membrane Permeable-Phenotype (%) (Fibroblast; [4]): 1.39% and 0.94%
Population Mitochondria Different-Phenotype (%) (Fibroblast; [4]): 13.19% and 12.21%
Population Mitotic Cells (%) (Fibroblast; [4]): 95.35% and 91.18%
Population Normal (%) (Fibroblast; [4]): 100%
Population Pyknosed Nuclei (%) (Fibroblast; [4]): 20.98% and 13.44%
Population Tubulin-Different-Phenotype (%) (Fibroblast; [4]): 42.36% and 37.09%
Total Cell Count (Fibroblast; [4]): 205 and 253
Population Fragmented Nuclei (%) (Fibroblast; [5]): 11.57% and 4.05%
Population Healthy Nuclei (%) (Fibroblast; [5]): 82.41% and 89.64%
Population Hoechst High Intensity Objects (%) (Fibroblast; [5]): 0%
Population Membrane Permeable-Phenotype (%) (Fibroblast; [5]): 1.12% and 3.02%
Population Mitotic Cells (%) (Fibroblast; [5]): 92.31% and 64.29%
Population Normal (%) (Fibroblast; [5]): 100%
Population Pyknosed Nuclei (%) (Fibroblast; [5]): 6.02% and 6.31%
Population Tubulin-Different-Phenotype (%) (Fibroblast; [5]): 5.62% and 14.07%
Total Cell Count (Fibroblast; [5]): 216 and 222
Population Apoptotic (%) (Fibroblast; [6]): 37.5% and 23.53%
Population Fragmented Nuclei (%) (Fibroblast; [6]): 7.32% and 3.05%
Population Healthy Nuclei (%) (Fibroblast; [6]): 84.88% and 90.46%
Population Hoechst High Intensity Objects (%) (Fibroblast; [6]): 0%
Population Membrane Permeable-Phenotype (%) (Fibroblast; [6]): 1.15% and 2.95%
Population Mitochondria Different-Phenotype (%) (Fibroblast; [6]): 15.52% and 5.91%
Population Mitotic Cells (%) (Fibroblast; [6]): 62.5% and 76.47%
Population Normal (%) (Fibroblast; [6]): 100%
Population Pyknosed Nuclei (%) (Fibroblast; [6]): 7.8% and 6.49%
Population Tubulin-Different-Phenotype (%) (Fibroblast; [6]): 16.09% and 33.76%
Total Cell Count (Fibroblast; [6]): 205 and 262
Population Apoptotic (%) (HEK-293T; [1]): 10.57% and 8.94%
Population Fragmented Nuclei (%) (HEK-293T; [1]): 1.96% and 2%
Population Hoechst High Intensity Objects (%) (HEK-293T; [1]): 0%
Population Membrane Permeable-Phenotype (%) (HEK-293T; [1]): 0%
Population Mitotic Cells (%) (HEK-293T; [1]): 89.43% and 91.06%
Population Normal (%) (HEK-293T; [1]): 100%
Population Pyknosed Nuclei (%) (HEK-293T; [1]): 40.2% and 82%
Total Cell Count (HEK-293T; [1]): 306 and 150
Population Apoptotic (%) (HEK-293T; [2]): 8.79% and 6.67%
Population Fragmented Nuclei (%) (HEK-293T; [2]): 0.63% and 1.94%
Population Hoechst High Intensity Objects (%) (HEK-293T; [2]): 0.31% and 0%
Population Membrane Permeable-Phenotype (%) (HEK-293T; [2]): 1.48% and 0%
Population Mitochondria Different-Phenotype (%) (HEK-293T; [2]): 29.63% and 35.29%
Population Mitotic Cells (%) (HEK-293T; [2]): 91.21% and 93.33%
Population Normal (%) (HEK-293T; [2]): 99.69% and 100%
Population Pyknosed Nuclei (%) (HEK-293T; [2]): 57.05% and 87.1%
Total Cell Count (HEK-293T; [2]): 320 and 155
Population Apoptotic (%) (HEK-293T; [3]): 13.4% and 12.71%
Population Fragmented Nuclei (%) (HEK-293T; [3]): 1.54% and 2.04%
Population Healthy Nuclei (%) (HEK-293T; [3]): 79.73% and 37.76%
Population Hoechst High Intensity Objects (%) (HEK-293T; [3]): 0% and 0.51%
Population Membrane Permeable-Phenotype (%) (HEK-293T; [3]): 1.21% and 2.7%
Population Mitochondria Different-Phenotype (%) (HEK-293T; [3]): 16.46% and 10.81%
Population Mitotic Cells (%) (HEK-293T; [3]): 86.6% and 87.29%
